Measured values published in ChEMBL document CHEMBL1949637, “Anticancer effects of the metabolic products of the resveratrol analogue, DMU-212: structural requirements for potency” (Eur J Med Chem, 2011).
Activity calls are given as the source filed them. The calls are words filed in the database; no cut-off is given here.

Tests used:
Type in all cases: functional, cell-based
[1] = tested on: HepG2; experiment: Cytotoxicity against human HepG2 cells up to 20 uM after 96 hrs by MTT assay
[2] = tested on: MCF7; experiment: Cytotoxicity against human MCF7 cells up to 20 uM after 96 hrs by MTT assay
[3] = tested on: MCF7; experiment: Cell cycle arrest in human MCF7 cells assessed as accumulation at G1 phase at 10 uM after 24 hrs using propidium iodide staining by flow cytometry
How it was run: (§1)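 Cells cultured in T75 flasks, serum-starved 24 h, then exposed to 10 μM for 24 h. Trypsinised, washed in PBS and fixed in 70% ethanol for at least 2 h. Stained with propidium iodide 50 μg/mL containing RNase A 100 μg/mL. DNA content read by flow cytometry on at least 10,000 events. Percentage of cells in each phase recorded.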

[4] = tested on: HeLa; experiment: Cytotoxicity against human HeLa cells after 96 hrs by MTT assay
How it was run: (§2)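 Cells plated in 96-well plates and allowed 24 h growth. Medium was replaced with serial dilutions, 0.079–20 μM, for 96 h. Viability read spectrophotometrically by MTT reduction. IC₅₀ values taken from at least 3 experiments. MCF-7 cells were kept in RPMI-1640 and HepG2/HeLa in DMEM, each with 10% heat-inactivated FCS.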

[5] = tested on: HeLa; experiment: Cell cycle arrest in human HeLa cells assessed as accumulation at G2/M phase at 10 uM after 24 hrs using propidium iodide staining by flow cytometry; how it was run: as §1
[6] = tested on: HepG2; experiment: Upregulation of p53 protein expression in human HepG2 cells after 24 hrs by Western blot analysis
How it was run: (§3)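 MCF-7 or HepG2 cells seeded at 3 × 10⁵ cells/mL in 6-well plates and treated 24 h at 37 °C with 0, 30, 40 or 50 μM. Lysed in buffer with protease inhibitors and 1 mM DTT, then sonicated. Lysates run on SDS-PAGE (10% resolving gel), wet-blotted to PVDF and probed overnight at 4 °C. Antibodies were anti-β-tubulin 1:400, p53 1:200, cyclin D1 1:200; β-actin 1:400 served as loading reference. Detection by ECL.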

[7] = tested on: MCF7; experiment: Antimitotic activity in human MCF7 cells assessed as decrease in localization of beta-tubulin expression around cell nucleus at 30 uM after 48 hrs by immunofluorescence staining
How it was run: (§4)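 MCF-7 cells seeded on coverslips in 24-well plates, 8 × 10⁴ cells/well, exposed to 10 or 30 μM for 24 or 48 h. Fixed, permeabilised, then stained 1 h at room temperature with anti-β-tubulin (1:200 in PBS/1% FBS). Secondary was AlexaFluor-conjugated anti-mouse IgG (1:500), 1 h in the dark. Read by fluorescence microscopy.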

[8] = tested on: HepG2; experiment: Cytotoxicity against human HepG2 cells after 96 hrs by MTT assay; conditions: HepG2, 96 h; how it was run: as §2
[9] = tested on: HepG2; experiment: Cell cycle arrest in human HepG2 cells assessed as accumulation at S phase at 10 uM after 24 hrs using propidium iodide staining by flow cytometry; how it was run: as §1
[10] = tested on: MCF7; experiment: Upregulation of p53 protein expression in human MCF7 cells after 24 hrs by Western blot analysis; how it was run: as §3
[11] = tested on: MCF7; experiment: Cytotoxicity against human MCF7 cells after 96 hrs by MTT assay; conditions: MCF7, 96 h; how it was run: as §2
[12] = tested on: MCF7; experiment: Downregulation of cyclin D1 expression in human MCF7 cells after 24 hrs by Western blot analysis; how it was run: as §3
[13] = tested on: HepG2; experiment: Cell cycle arrest in human HepG2 cells assessed as accumulation at G2/M phase at 10 uM after 24 hrs using propidium iodide staining by flow cytometry; how it was run: as §1
[14] = tested on: MCF7; experiment: Induction of apoptosis in human MCF7 cells assessed as nuclear fragmentation at 10 uM after 24 hrs using DAPI staining by immunofluorescence method
How it was run: (§5)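 MCF-7 cells grown on coverslips (8 × 10⁴ cells/well) and treated 24 h at 10 or 30 μM. Fixed, permeabilised and processed as for β-tubulin immunostaining. DAPI working solution applied at 1:100 for 5 min. Fragmented nuclei scored by fluorescence microscopy.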

[15] = tested on: MCF7; experiment: Induction of apoptosis in human MCF7 cells assessed as nuclear fragmentation at 30 uM after 24 hrs using DAPI staining by immunofluorescence method; how it was run: as §5
[16] = tested on: MCF7; experiment: Downregulation of beta-tubulin expression in human MCF7 cells at >30 uM after 24 hrs by Western blot analysis; how it was run: as §3
[17] = tested on: HepG2; experiment: Downregulation of beta-tubulin expression in human HepG2 cells at >30 uM after 24 hrs by Western blot analysis; how it was run: as §3
[18] = tested on: HepG2; experiment: Downregulation of cyclin D1 expression in human HepG2 cells after 24 hrs by Western blot analysis; how it was run: as §3
[19] = tested on: MCF7; experiment: Antimitotic activity in human MCF7 cells assessed as effect on beta-tubulin distribution at 10 uM after 24 hrs by immunofluorescence staining; how it was run: as §4
[20] = tested on: MCF7; experiment: Cell cycle arrest in human MCF7 cells assessed as accumulation at G2/M phase at 10 uM after 24 hrs using propidium iodide staining by flow cytometry; how it was run: as §1
[21] = tested on: MCF7; experiment: Antimitotic activity in human MCF7 cells assessed as decrease in localization of beta-tubulin expression around cell nucleus at 30 uM after 24 hrs by immunofluorescence staining; how it was run: as §4
[22] = tested on: HepG2; experiment: Cell cycle arrest in human HepG2 cells assessed as accumulation at G1 phase at 10 uM after 24 hrs using propidium iodide staining by flow cytometry; how it was run: as §1
[23] = tested on: MCF7; experiment: Cell cycle arrest in human MCF7 cells assessed as accumulation at S phase at 10 uM after 24 hrs using propidium iodide staining by flow cytometry; how it was run: as §1
[24] = tested on: HepG2; experiment: Induction of apoptosis in human HepG2 cells assessed as increase of ratio of Bax to Bcl-xL mRNA level at 20 to 40 uM after 24 hrs by RT-PCR analysis
[25] = tested on: HepG2; experiment: Induction of apoptosis in human HepG2 cells assessed as upregulation of Bax mRNA level after 24 hrs by RT-PCR analysis
[26] = tested on: MCF7; experiment: Induction of apoptosis in human MCF7 cells assessed as increase of ratio of Bax to Bcl-xL mRNA level at 30 to 40 uM after 24 hrs by RT-PCR analysis
[27] = tested on: MCF7; experiment: Induction of apoptosis in human MCF7 cells assessed as down-regulation of Bcl-xL mRNA level after 24 hrs by RT-PCR analysis
[28] = tested on: MCF7; experiment: Induction of apoptosis in human MCF7 cells assessed as upregulation of Bax mRNA level after 24 hrs by RT-PCR analysis
[29] = tested on: HepG2; experiment: Induction of apoptosis in human HepG2 cells assessed as effect on Bcl-xL mRNA level after 24 hrs by RT-PCR analysis

COc1cc(/C=C/c2ccc(O)cc2)cc(OC)c1OC
Activity [1]: inactive
Activity [2]: inactive

COc1ccc(/C=C/c2cc(O)c(OC)c(OC)c2)cc1
Activity [1]: inactive
Activity [2]: inactive

COc1ccc(/C=C/c2cc(OC)c(O)c(OC)c2)cc1
Activity [1]: inactive
Activity [2]: inactive

COc1ccc(/C=C/c2cc(OC)c(OC)c(OC)c2)cc1
Activity [3]: Active
Activity [4]: Active
Activity [5]: Active
Activity [6]: Dose-dependent effect
Activity [7]: Active
IC50 [8]: 300 nM
Activity [9]: Active
Activity [10]: Dose-dependent effect
IC50 [11]: 300 nM
Activity [12]: Dose-dependent effect
Activity [13]: Active
Activity [14]: inactive
Activity [15]: Active
Activity [16]: Active
Activity [17]: Active
Activity [18]: Dose-dependent effect
Activity [19]: inactive
Activity [20]: Active
Activity [21]: Active
Activity [22]: Active
Activity [23]: Active

COc1ccc(/C=C/c2cc(OC)c(OC)c(OC)c2)cc1O
Activity [24]: Active
Activity [3]: Active
Activity [4]: Active
Activity [5]: Active
Activity [6]: Dose-dependent effect
Activity [7]: Active
Activity [9]: Active
Activity [10]: Dose-dependent effect
Activity [25]: Dose-dependent effect
Activity [1]: Active
Activity [26]: Active
Activity [12]: Dose-dependent effect
Activity [13]: Active
Activity [14]: inactive
Activity [15]: Active
Activity [16]: Active
Activity [17]: Active
Activity [2]: Active
Activity [18]: Dose-dependent effect
Activity [27]: Active
Activity [19]: inactive
Activity [28]: Dose-dependent effect
Activity [20]: Active
Activity [21]: Active
Activity [22]: Active
Activity [23]: Active
Activity [29]: inactive
